From ChEMBL document CHEMBL1153359, “Synthesis and biological evaluation of N4-(hetero)arylsulfonylquinoxalinones as HIV-1 reverse transcriptase inhibitors” (Bioorg Med Chem, 2009) come the findings set out here.

The test concerns Human immunodeficiency virus 1. Kind of test: Inhibition of HIV1 replication in human 293T cells preincubated 15 mins prior to infection measured after 48 hrs postinfection by luciferase reporter gene assay. The test is classed as functional, organism-based. Particulars: Human immunodeficiency virus 1, HEK-293T. Put shortly:
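Pseudotyped virus was made by co-transfecting 293 cells with the env-deficient HIV-1 luciferase vector pNL4-3.luc.R-E- and a VSV-G plasmid (modified calcium phosphate method). 293ET target cells were seeded at 6 × 10⁴ per well the day before infection. Compound was added 15 min before the VSVG/HIV-1 virus, with a solvent-only control. Cells were lysed 48 h post-infection.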
`CCC1C(=O)Nc2ccc(Cl)cc2N1S(=O)(=O)c1cccc2cccnc12` (stereo unspecified) showed an IC50 of more than 100000 nM.
`CC1C(=O)Nc2ccc(F)cc2N1S(=O)(=O)c1cccc2cccnc12` (stereo unspecified) yielded a concentration for half-maximal inhibition (IC50) of 7000 nM.
Consider `O=C1Nc2ccc(Cl)cc2[C@@](C#CC2CC2)(C(F)(F)F)O1` [EFAVIRENZ], for which the IC50 was found to be 1.3 nM.
In turn, `COC(=O)CC1C(=O)Nc2ccc(F)cc2N1S(=O)(=O)c1ccsc1C(=O)OC` (stereo unspecified) registered an IC50 of more than 100000 nM.
`O=C1CN(S(=O)(=O)c2cccc3cccnc23)c2cc(Cl)ccc2N1`: it took 330 nM to reach half-maximal inhibition (IC50).
With `N#Cc1cccc(S(=O)(=O)N2CC(=O)Nc3ccc(F)cc32)c1`, the half-inhibitory concentration (IC50) is more than 100000 nM.
`COC(=O)c1sccc1S(=O)(=O)N1c2cc(F)ccc2NC(=O)C1C` (stereo unspecified) had a concentration for half-maximal inhibition (IC50) of 200 nM.
As to `COC(=O)c1sccc1S(=O)(=O)N1CC(=O)Nc2cc(C(F)(F)F)ccc21`, the IC50 was more than 100000 nM.
Under `CCC1C(=O)Nc2ccc(Cl)cc2N1S(=O)(=O)c1ccsc1C(=O)OC` (stereo unspecified) stands 6300 nM; under `COC(=O)c1sccc1S(=O)(=O)N1CC(=O)Nc2ccc(Cl)cc21`, 830 nM.
Under `CCC1C(=O)Nc2ccc(F)cc2N1S(=O)(=O)c1ccsc1C(=O)OC` (stereo unspecified) stands 5000 nM.
`O=C1CN(S(=O)(=O)c2cccc3cccnc23)c2cc(F)ccc2N1` had a 50% inhibitory concentration (IC50) of 980 nM.
`O=C1CN(S(=O)(=O)c2cccc3cccnc23)c2ccc(C(F)(F)F)cc2N1` came in with an IC50 of more than 100000 nM.
`COC(=O)c1sccc1S(=O)(=O)N1c2cc(F)ccc2NC(=O)C1CCSC` (stereo unspecified): the IC50 was more than 100000 nM.
On to `CC1C(=O)Nc2ccc(F)cc2N1S(=O)(=O)c1ccc([N+](=O)[O-])cc1` (stereo unspecified), for which the half-inhibitory concentration (IC50) was more than 100000 nM.
`CC1C(=O)Nc2ccc(Cl)cc2N1S(=O)(=O)c1cccc2cccnc12` (stereo unspecified) yielded an IC50 of 650 nM.
`COC(=O)c1sccc1S(=O)(=O)N1CC(=O)Nc2ccc(F)cc21` came in with an IC50 of 2020 nM.
On to `COC(=O)c1sccc1S(=O)(=O)N1c2cc(Cl)ccc2NC(=O)C1C` (stereo unspecified), for which half-maximal inhibition (IC50) was put at 200 nM.
Next, `CC1C(=O)Nc2ccc(F)cc2N1S(=O)(=O)c1cc(Cl)sc1Cl` (stereo unspecified): more than 100000 nM; `Cc1cn([C@H]2C[C@H](N=[N+]=[N-])[C@@H](CO)O2)c(=O)[nH]c1=O` [ZIDOVUDINE]: 48 nM.
For `CC1C(=O)Nc2ccc(F)cc2N1S(=O)(=O)c1cccc(C#N)c1` (stereo unspecified), the IC50 was determined as 55000 nM.
